Inhibition data for ten compounds are collected here from ChEMBL document CHEMBL1152848, “Penetratin and derivatives acting as antifungal agents” (2009).

Common to all, as to format: functional
Assay [1] relates to Candida albicans. In words: Antifungal activity against Candida albicans ATCC 10231 assessed as growth inhibition at 100 uM after 24 hrs. The conditions noted are these: ATCC 10231, 24 h. The method in brief: (§1)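 Percent growth inhibition in 96-well microdilution, RPMI-1640. Peptide stocks in DMSO (≤2%), diluted to final 200–12.5 µM. Inoculum adjusted to 1-5 × 10^3 CFU/ml, grown beforehand on Sabouraud–chloramphenicol agar 48 h at 30 °C. Compound-free growth control with matching DMSO, plus sterility control. Incubated 24 h at 35 °C in a moist dark chamber, then read by microplate reader. Amphotericin B as 100% inhibition reference. Duplicates.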

The test system of assay [2] is Candida albicans. Description: Antifungal activity against Candida albicans ATCC 10231 assessed as growth inhibition at 50 uM after 24 hrs. The conditions noted are these: ATCC 10231, 24 h. The gist of the method:
as §1

The subject of assay [3] is Candida albicans. In words: Antifungal activity against Candida albicans ATCC 10231 assessed as growth inhibition at 25 uM after 24 hrs. The conditions noted are these: ATCC 10231, 24 h. The method in brief:
as §1

Assay [4] deals with Candida albicans. Description: Antifungal activity against Candida albicans ATCC 10231 assessed as growth inhibition at 12.5 uM after 24 hrs. The conditions noted are these: ATCC 10231, 24 h. The gist of the method:
as §1

Assay [5] concerns Cryptococcus neoformans. In words: Antifungal activity against Cryptococcus neoformans ATCC 32264 assessed as growth inhibition at 200 uM after 48 hrs. The conditions noted are these: ATCC 32264, 48 h. The method in brief: (§2)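 Percent growth inhibition by broth microdilution in RPMI-1640. Peptides were dissolved in DMSO (≤2%) and diluted to final 200–12.5 µM. Inoculum 1-5 × 10^3 CFU/ml, cells maintained on Sabouraud agar. Growth control (medium, inoculum, same DMSO, no compound) and sterility control per strain. Plates held 48 h at 35 °C, moist and dark, then read by microplate reader. Amphotericin B positive control. Duplicate tests.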

For assay [6], the system named is Cryptococcus neoformans. In words: Antifungal activity against Cryptococcus neoformans ATCC 32264 assessed as growth inhibition at 100 uM after 48 hrs. The conditions noted are these: ATCC 32264, 48 h. The method in brief: as §2
In assay [7] the test system is Cryptococcus neoformans. In words: Antifungal activity against Cryptococcus neoformans ATCC 32264 assessed as growth inhibition at 50 uM after 48 hrs. The conditions noted are these: ATCC 32264, 48 h. The method in brief:
as §2

The test system of assay [8] is Cryptococcus neoformans. Description: Antifungal activity against Cryptococcus neoformans ATCC 32264 assessed as growth inhibition at 25 uM after 48 hrs. The conditions noted are these: ATCC 32264, 48 h. The method in brief:
as §2

Assay [9] relates to Cryptococcus neoformans. Description: Antifungal activity against Cryptococcus neoformans ATCC 32264 assessed as growth inhibition at 12.5 uM after 48 hrs. The conditions noted are these: ATCC 32264, 48 h. The gist of the method: as §2
Assay [10] concerns Candida albicans. Description: Antifungal activity against Candida albicans ATCC 10231 assessed as growth inhibition at 200 uM after 24 hrs. The conditions noted are these: ATCC 10231, 24 h. The method in brief: as §1

Peptide text beside a SMILES is read from it.

The inhibition is the percentage by which the read-out fell short of the control. With H-WKQKNIKWRFRQKMIR-NH2, the inhibition at 100 µM in the assay on Candida albicans [1] stood at 52%; in the assay on Cryptococcus neoformans [6] it was 92%. In addition, the inhibition at 50 µM with Candida albicans [2] turned out to be 0%; with Cryptococcus neoformans [7], 36%. Moreover, the inhibition at 25 µM in the assay with Candida albicans [3] amounted to 0%; in the assay with Cryptococcus neoformans [8], 28%. The inhibition at 12.5 µM in the assay with Candida albicans [4] and with Cryptococcus neoformans [9] was 0% throughout. In addition, the inhibition at 200 µM was found to be 96% with Cryptococcus neoformans [5] and 60% with Candida albicans [10].
For the compound H-RKWRRKWKK-NH2, the inhibition at 100 µM was 76% with Candida albicans [1] and 68% with Cryptococcus neoformans [6]. Further, the figures for the inhibition at 50 µM in the assay with Candida albicans [2] and in the assay with Cryptococcus neoformans [7] were 58% and 14%, respectively. Also, the results for the inhibition at 25 µM with Candida albicans [3] and in the assay with Cryptococcus neoformans [8] were 40% and 16%, respectively. Further, the values for the inhibition at 12.5 µM in the assay with Candida albicans [4] and in the assay with Cryptococcus neoformans [9] were 15% and 0%, respectively. In addition, the inhibition at 200 µM was found to be 99% with Cryptococcus neoformans [5] and 100% with Candida albicans [10].
Consider `CC[C@H](C)[C@H](NC(=O)[C@H](CCCCN)NC(=O)[C@@H](NC(=O)[C@H](CCC(N)=O)NC(=O)[C@@H](N)CCCNC(=N)N)[C@@H](C)CC)C(=O)N[C@@H](Cc1c[nH]c2ccccc12)C(=O)N[C@@H](Cc1ccccc1)C(=O)N[C@@H](CCC(N)=O)C(=O)N[C@@H](CC(N)=O)C(=O)N[C@@H](CCCNC(=N)N)C(=O)N[C@@H](CCCNC(=N)N)C(=O)N[C@@H](CCSC)C(=O)N[C@@H](CCCCN)C(=O)N[C@@H](Cc1c[nH]c2ccccc12)C(=O)N[C@@H](CCCCN)C(=O)N[C@@H](CCCCN)C(N)=O` [PENETRATIN], for which the inhibition at 100 µM in the assay on Candida albicans [1] and in the assay with Cryptococcus neoformans [6] was 100% throughout. Further, the inhibition at 50 µM worked out at 95% in the assay on Candida albicans [2] and 100% in the assay with Cryptococcus neoformans [7]. Moreover, the inhibition at 25 µM with Candida albicans [3] came to 91%; in the assay with Cryptococcus neoformans [8], 100%. In addition, the values for the inhibition at 12.5 µM with Candida albicans [4] and with Cryptococcus neoformans [9] were 4% and 90%, respectively. The inhibition at 200 µM in the assay on Cryptococcus neoformans [5] and in the assay with Candida albicans [10] was 100% each time.
On to `CC(=O)N1CCN(c2ccc(OCC3COC(Cn4ccnc4)(c4ccc(Cl)cc4Cl)O3)cc2)CC1` (stereo not given) [KETOCONAZOLE], for which the inhibition at 100 µM in the assay with Candida albicans [1] and in the assay on Cryptococcus neoformans [6] was 100% throughout. The inhibition at 50 µM in the assay with Candida albicans [2] and in the assay on Cryptococcus neoformans [7] was 100% in each case. Besides, the inhibition at 25 µM with Candida albicans [3] and in the assay with Cryptococcus neoformans [8] was 100% throughout. Further, the inhibition at 12.5 µM in the assay with Candida albicans [4] and with Cryptococcus neoformans [9] was 100% in each case. Also, the inhibition at 200 µM with Cryptococcus neoformans [5] and in the assay on Candida albicans [10] was 100% in each case.
For the compound `C[C@@H]1[C@H](O)[C@@H](C)/C=C/C=C/C=C/C=C/C=C/C=C/C=C/[C@H](O[C@@H]2O[C@H](C)[C@@H](O)[C@H](N)[C@@H]2O)C[C@@H]2O[C@](O)(C[C@@H](O)C[C@@H](O)[C@H](O)CC[C@@H](O)C[C@@H](O)CC(=O)O[C@H]1C)C[C@H](O)[C@H]2C(=O)O` [AMPHOTERICIN B], the inhibition at 100 µM in the assay on Candida albicans [1] and in the assay on Cryptococcus neoformans [6] was 100% in each case. Moreover, the inhibition at 50 µM in the assay on Candida albicans [2] and in the assay on Cryptococcus neoformans [7] was 100% throughout. Further, the inhibition at 25 µM in the assay on Candida albicans [3] and with Cryptococcus neoformans [8] was 100% each time. For the same compound, the inhibition at 12.5 µM in the assay on Candida albicans [4] and in the assay with Cryptococcus neoformans [9] was 100% in each case. The inhibition at 200 µM in the assay on Cryptococcus neoformans [5] and in the assay with Candida albicans [10] was 100% in each case.
Consider H-RKRRKWKK-NH2, for which the inhibition at 100 µM in the assay with Candida albicans [1] was found to be 13%; in the assay on Cryptococcus neoformans [6], 33%. In addition, the inhibition at 50 µM in the assay with Candida albicans [2] was 0%; in the assay on Cryptococcus neoformans [7], 11%. Further, the inhibition at 25 µM with Candida albicans [3] is 0%; in the assay on Cryptococcus neoformans [8] it was 6%. The inhibition at 12.5 µM in the assay with Candida albicans [4] and in the assay with Cryptococcus neoformans [9] was 0% in each case. In addition, the inhibition at 200 µM in the assay with Cryptococcus neoformans [5] was found to be 100%; in the assay on Candida albicans [10], 29%.
H-RKFRRKFKK-NH2: the inhibition at 100 µM with Candida albicans [1] was 44%; with Cryptococcus neoformans [6], 11%. Besides, the values for the inhibition at 50 µM in the assay with Candida albicans [2] and with Cryptococcus neoformans [7] were 33% and 13%, respectively. In addition, the inhibition at 25 µM in the assay on Candida albicans [3] is 23%; with Cryptococcus neoformans [8], 9%. Also, the inhibition at 12.5 µM with Candida albicans [4] and in the assay with Cryptococcus neoformans [9] was 0% throughout. The values for the inhibition at 200 µM in the assay on Cryptococcus neoformans [5] and in the assay on Candida albicans [10] were 73% and 61%, respectively.
Take `NCCCC[C@H](NC(=O)[C@H](CCCCN)NC(=O)[C@H](Cc1c[nH]c2ccccc12)NC(=O)[C@@H](N)CCCCN)C(N)=O` (H-KWKK-NH2): the inhibition at 100 µM with Candida albicans [1] is 2%; in the assay on Cryptococcus neoformans [6] it was 0%. Moreover, the inhibition at 50 µM with Candida albicans [2] and in the assay with Cryptococcus neoformans [7] was 0% throughout. Besides, the inhibition at 25 µM in the assay on Candida albicans [3] and with Cryptococcus neoformans [8] was 0% throughout. In addition, the inhibition at 12.5 µM with Candida albicans [4] and in the assay on Cryptococcus neoformans [9] was 0% in each case. Moreover, the inhibition at 200 µM in the assay on Cryptococcus neoformans [5] came out at 0%; in the assay on Candida albicans [10], 9%.
On to H-RKRRKKK-NH2, for which the inhibition at 100 µM with Candida albicans [1] came to 12%; in the assay on Cryptococcus neoformans [6], 14%. The inhibition at 50 µM worked out at 0% with Candida albicans [2] and 19% in the assay on Cryptococcus neoformans [7]. The inhibition at 25 µM came to 0% in the assay on Candida albicans [3] and 10% in the assay with Cryptococcus neoformans [8]. Moreover, the inhibition at 12.5 µM with Candida albicans [4] and with Cryptococcus neoformans [9] was 0% each time. Further, the inhibition at 200 µM in the assay on Cryptococcus neoformans [5] came to 60%; in the assay on Candida albicans [10] it was 43%.
For `N=C(N)NCCC[C@H](N)C(=O)N[C@@H](CCC(N)=O)C(=O)N[C@@H](CCCCN)C(=O)N[C@@H](CCCCN)C(N)=O` (H-RQKK-NH2), the inhibition at 100 µM with Candida albicans [1] stood at 0%; in the assay with Cryptococcus neoformans [6], 100%. Besides, the inhibition at 50 µM was 0% with Candida albicans [2] and 92% with Cryptococcus neoformans [7]. In addition, the inhibition at 25 µM in the assay on Candida albicans [3] worked out at 0%; with Cryptococcus neoformans [8], 62%. The inhibition at 12.5 µM in the assay with Candida albicans [4] came out at 0%; in the assay on Cryptococcus neoformans [9], 32%. Moreover, the inhibition at 200 µM came out at 100% in the assay on Cryptococcus neoformans [5] and 6% with Candida albicans [10].
